# Shown are actives, neighbours in structure and some others; about 3.4% of the full set was active somewhere.
# Cdc25B block = human M-phase inducer phosphatase 2 inhibition; recombinant Cdc25B, OMFP fluorescence Ex485/Em525; hit rate 0.1% among 65,000; inhibition, %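 (compounds tested at 10 µM final in the well)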; AID 368; in the data active = inhibition above about 50%
# JNK3 blocker = blocks human JNK3 kinase activity | purified JNK3 kinase activity, HTS | P53779 | inhibition, % at 8 µM | hit rate 0.61% among 60,000; in the data active = inhibition above about 17%;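 also: 0% = DMSO and 100% = reference inhibitor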
# DUSP1 inh = human dual specificity phosphatase 1 inhibition; inhibition, %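 (compounds tested at a single concentration somewhere between 10 and 100 µM)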; hit rate 0.15% among 65,000; AID 374; P28562; recombinant MKP-1, OMFP hydrolysis fluorescence;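 active = inhibition above about 50%, limit read from the data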;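 also: 0% = DMSO max control wells and 100% = wells with enzyme stopped by NaOH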
# RORa activator = RORA (human) activation; AID 560; P35398; activation, % at 10 µM; CHO-K1 Gal4-RORA LBD luciferase reporter, luminescence; percent increase over mock-subtracted basal signal; hit rate 1.5% among 65,000;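 active = activation above the mean of all tested compounds plus 3 SD, cut at about 49% in these data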;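 also: 0% = DMSO-treated RORA cells and 100% = added signal equal to DMSO minus mock-transfected cells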
# Target sequence (P35398 whole entry, looked up, the tested form may be a part): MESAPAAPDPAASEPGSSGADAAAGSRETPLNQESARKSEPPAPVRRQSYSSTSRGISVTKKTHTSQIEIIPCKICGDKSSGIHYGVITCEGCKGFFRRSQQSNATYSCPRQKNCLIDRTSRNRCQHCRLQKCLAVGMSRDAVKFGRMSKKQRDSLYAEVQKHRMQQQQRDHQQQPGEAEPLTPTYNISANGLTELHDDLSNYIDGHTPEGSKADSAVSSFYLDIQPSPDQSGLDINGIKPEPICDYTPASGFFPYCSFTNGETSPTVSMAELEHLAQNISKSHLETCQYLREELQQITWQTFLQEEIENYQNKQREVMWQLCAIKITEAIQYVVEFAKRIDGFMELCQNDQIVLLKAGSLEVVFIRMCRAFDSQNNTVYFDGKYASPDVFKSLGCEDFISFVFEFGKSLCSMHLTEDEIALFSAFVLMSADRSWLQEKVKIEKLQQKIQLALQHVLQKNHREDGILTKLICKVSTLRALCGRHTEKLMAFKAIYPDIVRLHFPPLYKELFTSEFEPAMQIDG
# Hsp90 inh = displaces geldanamycin probe from tumor Hsp90; NCI-N417 lysate Hsp90, Cy3B-geldanamycin FP displacement; P07900; hit rate 0.35% among 64,000; inhibition, % at 30 µM;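 active = inhibition above 50%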;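 also: 0% = tracer plus lysate wells and 100% = tracer alone without lysate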
# SF1 activator = SF-1 (human) activation; hit rate 1.9% among 65,000; CHO-K1 Gal4-SF-1 LBD luciferase reporter; % increase over DMSO SF-1-specific signal; activation, % at 10 µM; Q13285;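 active = activation above the mean activation of all tested compounds plus 3 SD, cut at about 50% in these data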
#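 Compound – one dose, 10 µM compound, 1% DMSO · Test system – transient Gal4-SF-1 LBD reporter, CHO-K1 · Input – 4,000 cells in each well · Read-out basis – percent activation relative to DMSO median and mock-transfected background · Replicates – single measurement per compound · Technique – steady-glow luciferase luminescence, read after 15 min reagent incubation · Timing – 20 h compound treatment, 37 °C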
# Numbers without * were called inactive; ? = inconclusive; / = no result given.
SMILES,Cdc25B block,JNK3 blocker,DUSP1 inh,RORa activator,Hsp90 inh,SF1 activator
COc1ccc(NC2CC(=O)N(C(C)C)C2=O)cc1 (configuration not stated),1.9,-2.3,6.3,9.6,13.1,50.4*
O=C1c2ccccc2C(=O)N1Cc1nc(-c2ccccn2)no1,-16.6,2.8,27.5,10.2,-2.2,34.8
C(=N\n1cnnc1)/c1cn(-c2cccs2)nc1-c1ccccc1,4.8,/,21.1,15.4,/,14.6
CCOc1cc(C(=O)Nc2ccc3c(c2)OCO3)ccc1OC(F)F,3.5,0.1,-1.0,21.1,-2.1,15.4
COc1cc(N2CCCC2)c(OC)cc1/C=c1/sc2nc3ccccc3n2c1=O,8.9,-4.2,-24.9,8.7,-47.0,54.4*
O=C(Cc1cccs1)Nc1ccc(C(=O)O)cc1,-0.6,-2.3,-14.0,1.8,-7.5,-6.0
O=C1N(CCCN2C(=O)C3(OCCO3)c3ccccc32)c2ccccc2C12OCCO2,4.0,2.5,-7.6,53.2*,-2.2,-14.9
Cc1cccc(-n2ncc3c(N4CCC(C)CC4)ncnc32)c1,-2.1,7.1,-4.4,35.7,-1.1,70.1*
CCOc1ccc(NS(=O)(=O)c2ccc(NS(C)(=O)=O)cc2)cc1,-5.6,-2.0,10.5,-21.4,-1.1,-12.9
Nc1ccc(-c2nc3ccccc3[nH]2)cc1,1.8,-20.2,7.1,38.2,2.9,56.0*
CCOC(=O)c1c(C)[nH]sc1=S,-26.4,19.4*,-16.9,-7.5,-1.7,-5.2
COc1cccc(N2CCN(C3CC(=O)N(c4cccc(Cl)c4)C3=O)CC2)c1 (configuration not stated),92.3*,-11.8,-15.7,-4.2,-0.7,-1.9
CCOC(=O)c1[nH]c(C)c(C(=O)Nc2ccc3c(c2)OCCO3)c1C,-9.9,5.8,7.2,39.0,0.4,0.9
Cc1nc2ccc(NC(=O)c3c(-c4ccccc4)noc3C)cc2s1,-9.3,-3.0,8.6,4.2,-2.0,7.3
O=C(C1=COCCO1)N1CCN(C(c2ccccc2)c2ccccc2)CC1,0.5,-4.1,21.5,-24.1,-0.7,-10.4
CCOc1ccc(N(CC(=O)Nc2ccc(C)cc2)S(=O)(=O)c2c(C)noc2C)cc1,-11.6,0.1,-0.9,-6.0,-2.1,15.0
CCOC(=O)N1CCC(N2Cc3cccc(C(=O)Nc4ccc(OC)c(OC)c4)c3C2=O)CC1,-6.5,1.6,37.9,19.0,-2.5,54.1*
CC(C)(C)c1ccc(OCc2nc(-c3ccccn3)no2)c(Br)c1,-16.2,0.8,10.3,67.1*,-1.6,71.1*
O=C(Nc1ccccc1-c1nc2ccccc2o1)c1ccc2c(c1)OCCO2,-15.0,4.8,-5.0,-8.2,-3.0,-3.2
CCNC(=O)[C@H]1O[C@@H](n2cnc3c(N)nc(NCCc4ccc(CCC(=O)O)cc4)nc32)C(O)[C@H]1O (some centres not stated),/,/,/,/,4.0,/
O=c1/c(=C\c2cccn2-c2ccccc2)sc2nc3ccccc3n12,-21.9,-1.1,-7.5,16.7,-8.8,23.7
Cn1c(-c2ccc(C(C)(C)C)cc2)n[nH]c1=S,-4.8,-4.6,6.1,46.3,-0.6,2.5
Cc1occc1C(=O)NC(C)C(C)(C)C (configuration not stated),-1.9,5.2,24.8,-14.0,80.0*,-11.8
C#CCn1cnc2c(cnn2-c2ccc(C)c(C)c2)c1=O,4.1,-1.5,-5.6,19.6,2.5,57.9*
CC1CC(C)CN(c2ncnc3c2cnn3-c2ccc(Cl)cc2)C1 (configuration not stated),-11.8,2.0,-18.0,54.1*,-1.8,70.8*
SMILES,Cdc25B block,JNK3 blocker,DUSP1 inh,RORa activator,Hsp90 inh,SF1 activator
CN(CCC#N)C(=O)CSc1ncnc2sc(-c3ccccc3)cc12,-12.7,-2.8,13.6,52.0*,-6.6,30.1
O=C(NCc1ccco1)c1cc(-c2ccc3c(c2)OCO3)on1,4.4,-4.8,20.3,51.0*,-0.3,42.7
CCOc1ccccc1-n1c(SCC(=O)NC(C)CC)nnc1-c1ccoc1C (configuration not stated),-4.6,-4.8,-1.4,-16.1,-1.9,11.8
c1ccc(CCCc2nc(-c3ccccn3)no2)cc1,-6.9,1.6,1.6,50.3*,-0.8,56.8*
CCSCc1nnc(SCC(=O)Nc2cccc(SC)c2)n1C,0.5,-0.6,-6.6,-7.0,2.9,6.7
COC(=O)Nc1nc2c(C)cccc2s1,0.6,-8.0,4.4,2.4,-0.5,13.5
COc1ccc(NC(=O)CSc2nnc(-c3cccs3)n2-c2ccccc2)cc1,0.5,6.6,2.2,-11.9,4.7,-31.4
Cc1ccccc1OCc1nc(-c2ccccc2)no1,-10.5,-8.1,-19.2,33.7,-3.4,71.2*
CC(=O)Nc1cnc(NC(=O)c2cccc(F)c2)cc1C,2.6,/,-14.8,21.6,1.4,76.2*
CC1(C)CC(=O)C(C=Nc2ccc3[nH]ncc3c2)=C(O)C1,-18.6,1.0,-1.0,17.9,10.1,79.1*
CC1CCC(NC(=O)C2c3ccccc3C(=O)N2CCCN2CCOCC2)CC1 (configuration not stated),-3.7,-0.3,12.2,0.2,-3.4,6.3
COC(=O)c1ccc(NC(=O)C23CCC(C)(C(=O)O2)C3(C)C)cc1 (configuration not stated),-7.8,/,2.3,/,/,/
CCCn1nc(NC(=O)c2cccs2)c2cc3cc(OC)ccc3nc21,-1.8,-5.5,14.9,45.2,-19.3,19.3
O=C(COc1ccc(Cl)cc1Cl)NC1CCSC1=O (configuration not stated),0.2,1.1,-12.7,22.8,-3.6,57.9*
Cc1cccc(-n2ncc3c(N(C)Cc4ccccc4)ncnc32)c1,-6.6,1.7,13.8,55.5*,2.3,64.4*
Clc1cc(Cl)c(OCc2nc(-c3ccccn3)no2)cc1Cl,-1.5,0.2,20.0,52.2*,-3.0,33.7
CCCCCCCCCC(=O)NC(CN1CCOCC1)[C@H](O)c1ccccc1 (some centres not stated),/,/,/,/,-0.1,/
Cc1nc2c(c(=O)n1CC1CCCO1)c1nc3ccccc3nc1n2Cc1ccc2c(c1)OCO2 (configuration not stated),11.9,-8.7,8.7,-15.5,15.2,16.8
Nc1nonc1-c1noc(N2CCCCC2)n1,-8.7,1.7,-25.0,25.9,0.8,53.5*
Cc1ccc(-n2ncc3c(=O)n(CC#N)cnc32)cc1C,-7.4,4.6,0.7,26.5,-5.2,12.8
CC(=O)Nc1ccc(N/C=C/C(=O)c2ccc(C)o2)cc1,-18.0,-4.6,-2.7,36.8,-15.5,31.6
CN(C)/C=N/c1c(C#N)cnn1-c1ncnc2sc(-c3ccccc3)cc12,-12.1,8.2,31.1,-21.4,1.1,-7.9
Cc1ccc(NC(=O)CCn2cnc3ccccc3c2=O)cc1Cl,1.4,11.5,9.2,2.9,3.6,-16.8
COc1ccc(C(=O)c2no[n+]([O-])c2C(=O)c2ccc(OC)cc2)cc1,1.5,1.1,?,-10.3,-5.2,-4.5
COc1ccc(S(=O)(=O)N2CCOCC2)cc1C(=O)Nc1cc(C)on1,-3.6,6.0,-7.8,-3.6,-3.2,1.1
